Measurements published in publication PMC5575927 (ACS chemical biology, 2017).
Each block holds one compound with its values, some of them ahead of it. Where a SMILES comes first, the peptide text is derived from it. The star is where a group is joined. AMC = Cc1cc(=O)oc2cc(N*)ccc12; Boc = CC(C)(C)OC(=O)*

Legend:
[1] = test system: PmC11; experiment: E64 inhibition of PmC11 proteolytic activity; type: biochemical, Parabacteroides merdae; conditions: 4-fold excess of E64; Figure S5B
[2] = test system: clostripain; conditions: rather than covalently modifying the catalytic cysteine; ref [38],[39]; cited from earlier work
[3] = test system: PmC11; experiment: Michaelis-Menten kinetics of fluorogenic AMC substrate hydrolysis; type: biochemical, Parabacteroides merdae; conditions: 25 nM PmC11; PBS (pH 7.4), 5 mM DTT, 0.1 mM EDTA, 1 mM CaCl2, 0.1% CHAPS; 25 °C
Procedure, shortened: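 Recombinant His6-tagged WT PmC11 was expressed in E. coli, self-matured, and purified by Ni-NTA and anion exchange. Reactions were started by adding Ac-VLTK-AMC at 400 pM to 400 μM. Fluorescence (excitation 355 nm, emission 460 nm) was read every 20 s for 25 min. KM and kcat were obtained by Michaelis-Menten fitting of hydrolysis rates.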

[4] = biological target: PmC11 (Parabacteroides merdae, UniProt A0A9Q4WVB1); type: biochemical
Procedure, shortened: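 Recombinant His6-tagged WT PmC11 was expressed in E. coli BL21DE3pLysS, self-matured during expression, and purified by Ni-NTA then anion exchange. Test compound was applied at decreasing amounts from 5 μM to 10 nM during the 30 min preincubation. IC50 was derived from the rate of substrate hydrolysis measured after substrate addition.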

[5] = test system: PmC11; conditions: ref [16]; cited from earlier work

Compound: CC(C)C[C@H](NC(=O)[C@H]1O[C@@H]1C(=O)O)C(=O)NCCCCN=C(N)N (relative stereo) [E64, L-trans-Epoxysuccinyl-leucylamido(4-guanidino)butane]
loss of proteolytic activity [1]: 30%
manner of clostripain inhibition (in words) [2]: reversible competitive

Compound: CC(=O)N[C@H](C(=O)N[C@@H](CC(C)C)C(=O)N[C@H](C(=O)N[C@@H](CCCCN)C(=O)Nc1ccc2c(C)cc(=O)oc2c1)[C@@H](C)O)C(C)C [Ac-VLTK-AMC] (Ac-VLTK-{AMC})
kcat/KM (catalytic efficiency) [3]: 1.6 x 10^5 s^−1M^−1

IC50 [4]: < 25 nM
Compound: CC(=O)N[C@H](C(=O)N[C@@H](CC(C)C)C(=O)N[C@H](C(=O)N[C@@H](CCCCN)C(=O)COC(=O)c1c(C)cccc1C)[C@@H](C)O)C(C)C [Ac-VLTK-AOMK, acetyl-Val-Leu-Thr-Lys acyloxymethyl ketone (2,6-dimethylbenzoic acid-derived acyloxy leaving group)]

Compound: Cc1cc(=O)oc2cc(NC(=O)C(CCCN=C(N)N)NC(=O)c3ccccc3)ccc12.Cl (stereo not shown) [Bz-Arg-AMC]
hydrolysis by PmC11 (in words) [5]: hydrolyze

Compound: Boc-Val-Leu-Lys-{AMC}
hydrolysis by PmC11 (in words) [5]: hydrolyze

Compound: Z-Gly-Gly-Arg-AMC
hydrolysis by PmC11 (in words) [5]: hydrolyze
